# pIC50: −log10 of the molar value.
# Biological target: T1, 17-beta-hydroxysteroid dehydrogenase type 2 (Homo sapiens) (UniProt P37059)
# T1 sequence (whole entry): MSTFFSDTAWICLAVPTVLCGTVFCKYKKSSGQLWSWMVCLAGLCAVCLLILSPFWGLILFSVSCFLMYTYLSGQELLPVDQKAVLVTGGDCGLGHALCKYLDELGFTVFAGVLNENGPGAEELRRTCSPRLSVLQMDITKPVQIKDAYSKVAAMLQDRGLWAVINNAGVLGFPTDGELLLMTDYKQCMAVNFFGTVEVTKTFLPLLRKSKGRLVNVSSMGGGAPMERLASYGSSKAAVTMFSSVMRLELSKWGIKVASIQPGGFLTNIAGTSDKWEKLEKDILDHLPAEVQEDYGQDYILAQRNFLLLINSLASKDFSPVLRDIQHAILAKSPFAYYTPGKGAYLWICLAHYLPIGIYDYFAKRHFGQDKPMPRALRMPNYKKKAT
# Experiment: Inhibition of human microsomal 17beta-HSD2 using [2,4,6,7-3H]E2 as substrate at 1 uM after 20 mins by radioflow detector
# Method in brief: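 Microsomal fraction from human placenta incubated at 37 °C for 20 min with NAD+ (1500 µM), inhibitor and unlabeled plus [2,4,6,7-3H]-E2 (final 500 nM). Phosphate buffer 50 mM with 20% glycerol and 1 mM EDTA. Inhibitor stocks made in DMSO. Reaction stopped with HgCl2 and extracted with ether. E2 and E1 separated by HPLC with radioflow detection. Values are the mean of three determinations.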
row,SMILES,inhibition
1,Cc1cc(-c2cccc(C(=O)c3ccc(C)c(O)c3)n2)ccc1O,28%
2,O=C(c1cccc(O)c1)c1cccc(-c2ccc(O)c(F)c2)n1,40%
3,O=C(c1cccc(O)c1)c1cccc(-c2ccccc2O)n1,< 10%
4,Cc1cc(O)ccc1-c1cccc(C(=O)c2cccc(O)c2)n1,18%
5,Cc1cc(-c2cccc(C(=O)c3cc(O)cc(F)c3)n2)ccc1O,57%
6,O=C(c1ccc(F)c(O)c1)c1ccc(-c2ccc(O)c(Cl)c2)cn1,87%

# Results, then the compound that gave them:
row,inhibition,SMILES
1,90%,Cc1cc(-c2ccc(C(=O)c3cccc(O)c3)cc2)ccc1O
2,62%,Cc1cc(-c2cccc(C(=O)c3ccc(F)c(O)c3)n2)ccc1O
3,80%,O=C(c1ccc(-c2ccc(O)cc2Cl)cc1)c1cccc(O)c1
4,84%,Cc1cc(-c2ccc(C(=O)c3ccc(F)c(O)c3)nc2)ccc1O
5,68%,O=C(c1ccc(-c2ccc(O)c(F)c2)cc1)c1cccc(O)c1
6,11%,Cc1cc(-c2ccc(C(=O)c3ccc(F)c(F)c3)cc2)ccc1O

# Biological target: T2, 17-beta-hydroxysteroid dehydrogenase type 1 (Homo sapiens) (UniProt P14061)
# T2 sequence (whole entry): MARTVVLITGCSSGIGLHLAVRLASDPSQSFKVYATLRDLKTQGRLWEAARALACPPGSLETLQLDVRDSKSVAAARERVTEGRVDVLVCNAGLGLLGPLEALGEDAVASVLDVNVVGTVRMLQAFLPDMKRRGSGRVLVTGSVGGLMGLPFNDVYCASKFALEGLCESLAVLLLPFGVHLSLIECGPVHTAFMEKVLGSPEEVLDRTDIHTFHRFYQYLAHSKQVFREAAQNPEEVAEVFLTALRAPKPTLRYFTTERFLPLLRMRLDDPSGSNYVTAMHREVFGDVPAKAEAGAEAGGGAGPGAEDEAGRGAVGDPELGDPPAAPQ
# Experiment: Inhibition of human cytosolic 17beta-HSD1 using [2,4,6,7-3H]E1 as substrate at 1 uM after 10 mins by radioflow detector
# Method in brief: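 Cytosolic fraction from human placenta incubated with NADH (500 µM), test compound and unlabeled plus [2,4,6,7-3H]-E1 (final 500 nM) for 10 min at 37 °C. Phosphate buffer 50 mM with 20% glycerol and 1 mM EDTA. Inhibitor stocks made in DMSO. Reaction stopped with HgCl2 and extracted with ether. Substrate and product separated by HPLC with radioflow detection. Values are the mean of three determinations.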
row,SMILES,inhibition
1,Cc1cc(-c2cccc(C(=O)c3ccc(C)c(O)c3)n2)ccc1O,< 10%
2,O=C(c1cccc(O)c1)c1cccc(-c2ccc(O)c(F)c2)n1,47%
3,O=C(c1cccc(O)c1)c1cccc(-c2ccccc2O)n1,< 10%
4,Cc1cc(O)ccc1-c1cccc(C(=O)c2cccc(O)c2)n1,< 10%
5,Cc1cc(-c2cccc(C(=O)c3cc(O)cc(F)c3)n2)ccc1O,< 10%
6,O=C(c1ccc(F)c(O)c1)c1ccc(-c2ccc(O)c(Cl)c2)cn1,50%

# Continued, values first:
row,inhibition,SMILES
1,58%,Cc1cc(-c2ccc(C(=O)c3cccc(O)c3)cc2)ccc1O
2,< 10%,Cc1cc(-c2cccc(C(=O)c3ccc(F)c(O)c3)n2)ccc1O
3,43%,O=C(c1ccc(-c2ccc(O)cc2Cl)cc1)c1cccc(O)c1
4,47%,Cc1cc(-c2ccc(C(=O)c3ccc(F)c(O)c3)nc2)ccc1O
5,26%,O=C(c1ccc(-c2ccc(O)c(F)c2)cc1)c1cccc(O)c1
6,16%,Cc1cc(-c2ccc(C(=O)c3ccc(F)c(F)c3)cc2)ccc1O

# Biological target: T3, 17-beta-hydroxysteroid dehydrogenase type 2 (Homo sapiens, UniProt P37059)
# T3 sequence (P37059 whole entry): T1 sequence (whole entry)
# Experiment: Inhibition of human microsomal 17beta-HSD2 in cell-free system using [2,4,6,7-3H]E2 as substrate after 20 mins by radioflow detector
row,pIC50,SMILES
1,6.88,Cc1cc(-c2ccc(C(=O)c3cccc(O)c3)cc2)ccc1O
2,6.12,Cc1cc(-c2cccc(C(=O)c3ccc(F)c(O)c3)n2)ccc1O
3,6.75,O=C(c1ccc(-c2ccc(O)cc2Cl)cc1)c1cccc(O)c1
4,7.00,Cc1cc(-c2ccc(C(=O)c3ccc(F)c(O)c3)nc2)ccc1O
5,6.28,O=C(c1ccc(-c2ccc(O)c(F)c2)cc1)c1cccc(O)c1
6,6.82,O=C(c1ccc(F)c(O)c1)c1ccc(-c2ccc(O)c(Cl)c2)cn1

# Biological target: T4, 17-beta-hydroxysteroid dehydrogenase type 1 (Homo sapiens, UniProt P14061)
# T4 sequence (P14061 whole entry): T2 sequence (whole entry)
# Experiment: Inhibition of human cytosolic 17beta-HSD1 in cell-free system using [2,4,6,7-3H]E1 as substrate after 10 mins by radioflow detector
row,pIC50,SMILES
1,6.38,Cc1cc(-c2ccc(C(=O)c3cccc(O)c3)cc2)ccc1O
2,4.65,Cc1cc(-c2cccc(C(=O)c3ccc(F)c(O)c3)n2)ccc1O
3,5.75,O=C(c1ccc(-c2ccc(O)cc2Cl)cc1)c1cccc(O)c1
4,5.90,Cc1cc(-c2ccc(C(=O)c3ccc(F)c(O)c3)nc2)ccc1O
5,5.61,O=C(c1ccc(-c2ccc(O)c(F)c2)cc1)c1cccc(O)c1
6,5.99,O=C(c1ccc(F)c(O)c1)c1ccc(-c2ccc(O)c(Cl)c2)cn1

# Species: Homo sapiens
# Experiment: Selectivity ratio of IC50 for human cytosolic 17beta-HSD1 to IC50 for human microsomal 17beta-HSD2
# Method in brief: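 Ratio calculated as IC50(17β-HSD1)/IC50(17β-HSD2). 17β-HSD1 was measured in placental cytosol with [3H]-E1 + E1 (500 nM) and NADH (0.5 mM). 17β-HSD2 was measured in placental microsomes with [3H]-E2 + E2 (500 nM) and NAD+ (1.5 mM). Each IC50 is the mean of three determinations.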
row,Ratio IC50,SMILES
1,0.02,Cc1cc(-c2ccc(C(=O)c3cccc(O)c3)s2)ccc1O
2,3,Cc1cc(-c2ccc(C(=O)c3cccc(O)c3)cc2)ccc1O
3,30,Cc1cc(-c2cccc(C(=O)c3ccc(F)c(O)c3)n2)ccc1O
4,11,O=C(c1ccc(-c2ccc(O)cc2Cl)cc1)c1cccc(O)c1
5,13,Cc1cc(-c2ccc(C(=O)c3ccc(F)c(O)c3)nc2)ccc1O
6,5,O=C(c1ccc(-c2ccc(O)c(F)c2)cc1)c1cccc(O)c1
7,7,O=C(c1ccc(F)c(O)c1)c1ccc(-c2ccc(O)c(Cl)c2)cn1

# Biological target: T5, Estrogen receptor (Homo sapiens) (UniProt P03372)
# T5 sequence (whole entry): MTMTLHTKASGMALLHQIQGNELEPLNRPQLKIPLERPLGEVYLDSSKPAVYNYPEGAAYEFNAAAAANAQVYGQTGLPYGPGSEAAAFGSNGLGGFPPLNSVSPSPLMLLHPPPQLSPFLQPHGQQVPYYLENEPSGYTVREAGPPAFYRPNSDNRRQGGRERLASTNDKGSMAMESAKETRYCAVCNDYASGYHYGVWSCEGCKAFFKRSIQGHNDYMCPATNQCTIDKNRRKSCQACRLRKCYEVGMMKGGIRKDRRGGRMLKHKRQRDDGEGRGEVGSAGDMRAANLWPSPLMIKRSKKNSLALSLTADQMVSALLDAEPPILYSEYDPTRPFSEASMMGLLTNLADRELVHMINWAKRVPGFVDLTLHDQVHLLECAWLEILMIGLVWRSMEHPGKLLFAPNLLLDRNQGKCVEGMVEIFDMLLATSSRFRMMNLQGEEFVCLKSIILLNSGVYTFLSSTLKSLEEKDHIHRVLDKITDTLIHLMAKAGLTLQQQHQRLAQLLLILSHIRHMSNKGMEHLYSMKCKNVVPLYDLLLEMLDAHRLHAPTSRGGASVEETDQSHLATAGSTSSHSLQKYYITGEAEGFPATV
# Experiment: Displacement of [3H]E2 from human recombinant ERalpha after 1 hr by liquid scintillation counting relative to estradiol
# Method in brief: (§1)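 Recombinant human ERα or ERβ (0.25 pmol) incubated with [3H]-E2 (10 nM) and test compound for 1 h at room temperature, DMSO 5% final. Non-specific binding defined with diethylstilbestrol. Receptor-ligand complexes captured on hydroxyapatite, washed, resuspended in ethanol, and counted by liquid scintillation. IC50 for [3H]-E2 displacement taken from sigmoidal curves. RBA = IC50(E2)/IC50(compound) × 100, with unlabeled E2 as reference.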
row,RBA,SMILES
1,< 0.1%,Cc1cc(-c2ccc(C(=O)c3cccc(O)c3)cc2)ccc1O
2,< 0.1%,Cc1cc(-c2ccc(C(=O)c3ccc(F)c(O)c3)nc2)ccc1O

# Biological target: Estrogen receptor beta (Homo sapiens) (UniProt Q92731)
# Experiment: Displacement of [3H]E2 from human recombinant ERbeta after 1 hr by liquid scintillation counting relative to estradiol
# Method in brief: as §1
# Chain of Estrogen receptor beta (Homo sapiens) (Q92731 whole entry): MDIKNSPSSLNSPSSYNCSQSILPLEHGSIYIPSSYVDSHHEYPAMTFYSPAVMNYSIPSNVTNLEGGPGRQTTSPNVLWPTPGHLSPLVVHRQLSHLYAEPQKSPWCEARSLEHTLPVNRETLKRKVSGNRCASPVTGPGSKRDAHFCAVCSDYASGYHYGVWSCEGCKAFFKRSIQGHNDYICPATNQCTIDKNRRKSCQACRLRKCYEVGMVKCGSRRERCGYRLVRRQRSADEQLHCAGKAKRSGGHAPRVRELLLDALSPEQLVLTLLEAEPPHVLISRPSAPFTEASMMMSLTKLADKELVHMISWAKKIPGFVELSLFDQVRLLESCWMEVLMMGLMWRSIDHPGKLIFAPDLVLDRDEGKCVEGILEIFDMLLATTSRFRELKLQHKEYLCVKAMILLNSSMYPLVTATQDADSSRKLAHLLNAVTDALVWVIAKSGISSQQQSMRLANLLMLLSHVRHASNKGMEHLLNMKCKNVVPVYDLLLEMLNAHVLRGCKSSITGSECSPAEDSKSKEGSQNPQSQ
row,RBA,SMILES
1,< 0.1%,Cc1cc(-c2ccc(C(=O)c3cccc(O)c3)cc2)ccc1O
2,< 0.1%,Cc1cc(-c2ccc(C(=O)c3ccc(F)c(O)c3)nc2)ccc1O

# — ChEMBL document CHEMBL1926507, “Discovery of a new class of bicyclic substituted hydroxyphenylmethanones as 17β-hydroxysteroid dehydrogenase type 2 (17β-HSD2) inhibitors for the treatment of osteoporosis” (Eur J Med Chem, 2012)
